Experimental data as given in ChEMBL document CHEMBL1275487, “Reduced biocide susceptibility in Candida albicans biofilms” (Antimicrob Agents Chemother, 2008).

Assays:
[1] = test system: Candida albicans; assay: Antifungal activity against Candida albicans K1 grown as planktonic cells by CLSI method; type: functional
In short: (§1)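 Planktonic biocide MICs were determined by CLSI broth microdilution using CLSI endpoints, with the standard CLSI inoculum (0.5 × 10^3 to 2.5 × 10^3 CFU/ml) in RPMI-MOPS. Triplicate, two occasions.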

[2] = test system: Candida parapsilosis; assay: Antifungal activity against Candida parapsilosis 5986 grown as planktonic cells using 10^6 to 10^7 cells by CLSI method; type: functional, organism-based
In short: (§2)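 Planktonic susceptibility was tested by the CLSI method with the inoculum raised to the mature-biofilm cell density (10^6 to 10^7 cells/well) in RPMI-MOPS. EC50 and EC80 values were derived. Triplicate, two occasions.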

[3] = test system: Nakaseomyces glabratus; assay: Antifungal activity against Candida glabrata 5740 grown as planktonic cells by CLSI method; type: functional; in short: as §1
[4] = test system: Candida albicans; assay: Antifungal activity against Candida albicans DAY 185 assessed as decrease mature biofilm burden after 24 hrs by XTT reduction assay; type: functional, organism-based
In short: (§3)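 Biofilms formed in 96-well polystyrene plates in RPMI-MOPS, inoculum 10^6 to 10^7 cells/well, 24 h at 30°C, then washed twice with PBS. Biocides were added with fresh medium to the 24 h mature biofilms (H2O2 1 to 1,000 mM; EtOH 0.05 to 50%; SDS 0.0004 to 0.4%). After a further 24 h at 30°C, metabolic activity was read by XTT reduction. EC50 and EC80 are the concentrations giving 50% and 80% reduction in OD versus no-drug controls. Triplicate, two occasions.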

[5] = test system: Candida albicans; assay: Antifungal activity against Candida albicans DAY 185 assessed as inhibition of biofilm formation after 24 hrs by XTT reduction assay; type: functional, organism-based
In short: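 Biocides were added to the wells at the time of inoculation in 96-well polystyrene plates (RPMI-MOPS, 10^6 to 10^7 cells/well) and incubated 24 h at 30°C (H2O2 1 to 1,000 mM; EtOH 0.05 to 50%; SDS 0.0004 to 0.4%). XTT reduction was then read. EC50 and EC80 are the concentrations giving 50% and 80% OD reduction versus no-drug controls. Triplicate, two occasions.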

[6] = test system: Candida albicans; assay: Antifungal activity against Candida albicans DAY 185 grown as planktonic cells by CLSI method; type: functional; in short: as §1
[7] = test system: Candida parapsilosis; assay: Antifungal activity against Candida parapsilosis 5986 grown as planktonic cells by CLSI method; type: functional; in short: as §1
[8] = test system: Candida albicans; assay: Antifungal activity against Candida albicans DAY 185 grown as planktonic cells using 10^6 to 10^7 cells by CLSI method; type: functional, organism-based; in short: as §2
[9] = test system: Candida albicans; assay: Antifungal activity against Candida albicans K1 assessed as decrease mature biofilm burden after 24 hrs by XTT reduction assay; type: functional, organism-based; in short: as §3
[10] = test system: Nakaseomyces glabratus; assay: Antifungal activity against Candida glabrata 5740 grown as planktonic cells using 10^6 to 10^7 cells by CLSI method; type: functional, organism-based; in short: as §2
[11] = test system: Candida albicans; assay: FICI in Candida albicans DAY 185 after 24 hrs in presence of fluconazole; type: functional
In short: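 Checkerboard format on 24 h mature biofilms, with each biocide combined with fluconazole (0.0625 to 1,000 μg/ml). Incubation was 24 h with the combination, followed by an XTT reduction readout against no-drug controls. Fractional inhibitory concentration indices were calculated to gauge how each biocide affects fluconazole activity.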

[12] = test system: Candida albicans; assay: Antifungal activity against Candida albicans K1 grown as planktonic cells using 10^6 to 10^7 cells by CLSI method; type: functional, organism-based; in short: as §2
[13] = test system: Nakaseomyces glabratus; assay: Antifungal activity against Candida glabrata 5740 assessed as decrease mature biofilm burden after 24 hrs by XTT reduction assay; type: functional, organism-based; in short: as §3
[14] = test system: Candida parapsilosis; assay: Antifungal activity against Candida parapsilosis 5986 assessed as decrease mature biofilm burden after 24 hrs by XTT reduction assay; type: functional, organism-based; in short: as §3

MIC [1] [%] | EC50 [2] [%] | MIC [3] [%] | MIC [6] [%] | MIC [7] [%] | EC50 [8] [%] | EC50 [10] [%] | EC50 [12] [%] | SMILES | EC80 [2] [%] | EC50 [4] [%] | EC80 [4] [%] | EC50 [5] [%] | EC80 [5] [%] | EC80 [8] [%] | EC50 [9] [%] | EC80 [9] [%] | EC80 [10] [%] | fractional inhibitory concentration index (FICI) [11] | EC80 [12] [%] | EC50 [13] [%] | other results
1.5 | 6 | 3 | 3 | 1.5 | 6 | 13 | 6 | CCO [ALCOHOL] | 6 | 35 | 40 | 35 | 35 | 13 | 25 | 25 | 13 | <0.5 | 13 | 25 | EC80 [13]: 25%; EC50 [14]: 25%; EC80 [14]: 25%
0.01 | 0.03 | 0.01 | 0.01 | 0.01 | 0.05 | 0.03 | 0.03 | CCCCCCCCCCCCOS(=O)(=O)[O-].[Na+] [SODIUM LAURYL SULFATE] | 0.05 | 0.15 | 0.15 | 0.05 | 0.1 | 0.05 | 0.05 | 0.1 | 0.03 | 1 | 0.05 | 0.05 | EC80 [13]: 0.05%; EC50 [14]: 0.05%; EC80 [14]: 0.1%
